The EternaBench riboswitch data

System: MS2 coat protein
Experiment: apparent Kd, MS2 coat protein; higher = weaker binding; RNA-MaP array; FMN 200 µM where present
Outline: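 Designs were transcribed by stalled E. coli RNA polymerase on Illumina sequencing-chip clusters. They were titrated with SNAP-549-labelled MS2 coat protein from 0.7 or 1.5 nM, doubling to 3 µM, without and then with constant ligand. Buffer: 100 mM Tris-HCl pH 7.5, 80 mM KCl, 4 mM MgCl2, BSA, DTT, yeast tRNA, Tween-20. Green signal was normalised to red-channel RNA signal and control-cluster median Fmax. Apparent Kd is the median of filtered per-cluster binding-curve fits.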

[1] = designed as: OFF switch for flavin mononucleotide, no ligand
[2] = ligand present: flavin mononucleotide, designed as: OFF switch for flavin mononucleotide
[3] = designed as: ON switch for flavin mononucleotide, no ligand
[4] = ligand present: flavin mononucleotide, designed as: ON switch for flavin mononucleotide

| Sequence | apparent Kd [1] | apparent Kd [2] | apparent Kd [3] | apparent Kd [4] |
| --- | --- | --- | --- | --- |
| UUUUAGGCAGGAUAUACAUGAGGAUCACCCAUGUAAAUUUUUCGUUUAACUUGAAUGUGUAGAAGGGCCAUAUU | 20.5 nM | 21.4 nM | – | – |
| AGAUGGUAUAUAGGAUAUCAUGUGCAAACAUGAGGAUCACCCAUGUAGAGACGUCAGUUUAAUAAUGAGAAGGAUAUACCAUCU | – | – | 31.9 nM | 14.4 nM |
| AACUGCUGCGUUGUGAUUUCUCCACAUGAGGAUCACCCAUGUCAGGAUAUCUUACCUAGCGGACAAGAGAAGGGACAUGACGGU | 348 nM | 129 nM | – | – |
| GUAGCAUACCGAGGAUAUUCAGGGCGUGGGUAAACAUGAGGAUCACCCAUGUGGCGAAAGCCUAGGGAGAAGGCGGAAUGCUAC | – | – | 151 nM | 130 nM |
| AACAGGUUCACAUGAGGAUCACCCAUGUUAGCCUAAUGUAGGAGAAGGACGGUAGCUGGGCUGACGUAGGAUAUCCUACUGUGA | – | – | 5.08 nM | 5.11 nM |
| GUCGAGUGAGGAUAUGGUGAGUAGUGCCUGAGCGCUGCUCACCAGAAGGCACAUGAGGAUCACCCAUGUAUGAC | 18.2 nM | 23.9 nM | – | – |
| GGUCCAAUAUGAGGAUAUAGCAUCUUAUUGAUGCUAGAAGGCGUGUCGGUAGACAUGAGGAUCACCCAUGUAUUACAAUGGACC | – | – | 110 nM | 29.4 nM |
| UGGUCAUGAUCAGGAUAUUAACAUGGGCUACAUUAAGAAGGGAUAGUGAGAUGCGAACGGAGCGACAUGAGGAUCACCCAUGUA | – | – | 39.2 nM | 25.5 nM |
| GGUACUCAAAGAGUACCAAUACGAACAUGAGGAUCACCCAUGUAGGAUAUGCUACUCAAAGAGUAGCAGAAGGACAUGUCCCUA | 13.1 nM | 35.2 nM | – | – |
| AGUCGGAGCAGAGGAUAUAUACAUGAGGAUCACCCAUGUAAAGAUCAAAGCUGGAAACAGCAAGUAUAGAAGGCUGCUCCGACA | 90.5 nM | 271 nM | – | – |
| ACCAUUUACUAAUUAUCUAUACAUGAGGAUCACCCAUGUUAAGAGGAUAUCAUCGUUCGCCGCGUUGAGAAGGCUUAGCAUUCG | 26.4 nM | 101 nM | – | – |
| GGGUGUGAAGGAUAUACAUGAGGAUCACCCAUGUGAGAGGAGAAUGUUGAGGAGGUUGGUAGAAGGUCAGGAGG | 93.8 nM | 67.6 nM | – | – |
| GAGGAUAGAGGAUAUGCAUAGAUACGGAUUCGUGUAGUACUACAUGAGGAUCACCCAUGUAGAAGGCUGUCCAG | 12.7 nM | 22 nM | – | – |
| GGGCCGAAAGGCCCGCGGGCCCGGGAGGAUAUACAUGAGGAUCACCCAUGUCCGGCGAAAGCCGGGUAGAAGGCCCGGGCCCGC | 5.38 nM | 7.03 nM | – | – |
| CACAUGUGAGGAUAUGUACGAGGCCCGGACGGGUCUCGCAGGCAGAAGGCACAUGAGGAUCACCCAUGUGACCG | 23.9 nM | 66.7 nM | – | – |
| GGAGAUACAUGAGGAUCACCCAUGUAGGAUAUCGGGUAUAUAUAUGGCGAAAGCCAUAUAUAUACCGAGAAGGGCGUACACACC | 8.59 nM | 8.11 nM | – | – |
| GACAUGAGGAUCACCCAUGUCCAACCAGAAGGCCAGGAAUCGGACCCGUGUAUCGGGUUCGAGAUGGAGGAUAUGGGCGCCGAA | – | – | 78.2 nM | 34.1 nM |
| CCGAUGAGAGUCGGGCUACAUGAGGAUCACCCAUGUGCUUCACAGGAUAUGGUACGUAGUGAGUUCCAGAAGGGUGAUUAAUCU | – | – | 316 nM | 48.7 nM |
| AAUGAAACUUAGAAGGCCUACAUGAGGAUCACCCAUGUGGCUUUAAGUGUAGGAGGAUAUGAGGAUGCGGGCAGGAACCCACGC | 6.17 nM | 11.6 nM | – | – |
| GGGUACAUCGGAGGAUAUCAUGUAAAUACAUGAGGAUCACCCAUGUCGAUGGAGACAUCGUAGAUUGAGAAGGCCGAUGUACCG | – | – | 9.85 nM | 5.37 nM |
| AUCAGCUCGUCAGGAUAUACGUCACUGCGUCAGCAGUGUGGUAAGAUCACAUGAGGAUCACCCAUGUAGAAGGGACGAGAUGAU | 13.8 nM | 247 nM | – | – |
| GCAGCACAGUUUUACAUGAGGAUCACCCAUGUCGAUUGUUAUGAGGAUAUGCAUCGUAUGAAGAUGCAGAAGGCAUUGUGCUGC | – | – | 6.96 nM | 5.5 nM |
| GUACAGUAGUGAGGAUAUACGAGAUCGAUAGAUCGGCGAUCCAUUAAUACAUGAGGAUCACCCAUGUAGAAGGCACUUCUGUAC | 5.84 nM | 82.5 nM | – | – |
| CGCUACGUUUCGUAGCAGUGUCAUCGAGAAGGCCCUGACAUGAGGAUCACCCAUGUUCCUGAAAAGGAGGAUAUCGAUGAUACA | – | – | 8.86 nM | 7.04 nM |

| Sequence | apparent Kd [1] | apparent Kd [2] | apparent Kd [3] | apparent Kd [4] |
| --- | --- | --- | --- | --- |
| CAGAUAAAAGUGUGGUCGUCGACAUGAGGAUCACCCAUGUACGAGGAUAUGUAAUAUACGGUAUAGCAGAAGGCGUAUGGGUGU | 74.6 nM | 103 nM | – | – |
| GGGAGACAUGAGGAUCACCCAUGUGAAAACGUGGCAGGAUAUGGAUGGAAACCAUACUGUCCAGAAGGGCCUUGUC | – | – | 47.4 nM | 37.8 nM |
| GCUGUAAAUGAGAAGGCGAUCAUGAAACAUGAUCGAGGAUAUCAUGUUUACAUGAGGAUCACCCAUGUAUGGGUAUAUUGCAGC | – | – | 618 nM | 19.6 nM |
| GCGUAAUAGGUGUAGCUAGUCGUGCAAGAAGGGUGGUGAACAUGAGGAUCACCCAUGUGGUCAGUACAGGAUAUUGCUAUACGC | – | – | 542 nM | 130 nM |
| CCGGAAACGGGUAGCCUGACAUGAGGAUCACCCAUGUAAUCCGAGGAUAUGGAUCCUAAUUGGAUCCAGAAGGUGGCAGGCUAC | – | – | 463 nM | 127 nM |
| CAGCAAAGGUAGAAGGCAGUACUGAUACAGUACUGAGGAUAUACAUGAGGAUCACCCAUGUAAAAAAGCUGGAAAUAAAUAAAA | 7.39 nM | 10 nM | – | – |
| AAGAUGUUAGGAUAUGCUGCUCGUCACAAAAGUGAUGAGUAGCAGAAGGAACAUGAGGAUCACCCAUGUAAAGA | 31 nM | 55.3 nM | – | – |
| UAUGUAUUCGUAGGAUAUCCGUCGAGACCGUGUGGAGAAGGACGAACAUGAGGAUCACCCAUGUAUCAUGGUGUAGACAAUUUU | 47.4 nM | 186 nM | – | – |
| UAAAUUAACAAGAAGGCUAACAUGAGGAUCACCCAUGUUGUACAUGGAUAUAGAGGAUAUUGCUAUUAAUUAUUUAUCAUAAUU | 21.2 nM | 18.9 nM | – | – |
| GCUAUUGGCUAAGGAUAUGGAUACAUGAGGAUCACCCAUGUAUUUUUUGUGAUCAUAUAAAUGAUCCAGAAGGUAGCUGUUAGC | 21.9 nM | 62.1 nM | – | – |
| ACAUAAUACGAGAAGGGAGUACAUGAGGAUCACCCAUGUGCUCAGGUGUACUCAGGAUAUCGGCUGACGCAAGGUUCAGGGAAU | 11.6 nM | 94.3 nM | – | – |
| AGUUACAUGAGGAUCACCCAUGUGUAUAGGGCAACCUAUAGACAGGAUAUCCGGCAUGCGGCCUAGGAGAAGGGUCAAAGAAGA | – | – | 91.5 nM | 429 nM |
| AGUUUCUCCGCAGGAUAUGUGCUCUUUAUCACAUGAGGAUCACCCAUGUCAGCCUACACGGCGAGACAGAAGGGUGGUGAUGCC | – | – | 88.6 nM | 81.2 nM |
| AUACAUGAGGAUCACCCAUGUUACUGGGUCUAUAUAGAACGUAGAAGGAUGUAUUGAAGAAGAUCAUAGGAUAUACUUUAUAGU | 49.9 nM | 38.9 nM | – | – |
| CGAUGAGGUGUGAGGAUAUCGUGUUCGAAAGAACGUGAGAAGGCACAUGAGGAUCACCCAUGUGAACCUUGUCG | 16.9 nM | 18.8 nM | – | – |
| AAUUAUUCAGGAGGAUAUCCCAGGACAUGAGGAUCACCCAUGUUCGGGUUGCCCUCAUGAACGCCGGAGAAGGCCUGAACGAAU | 13 nM | 17.1 nM | – | – |
| ACACAUGAGGAUCACCCAUGUAGUAAUAGCUUCCGGACCUCACAGGAUAUAUGCAAGUUCGUUGCGUAGAAGGGUGAACUCUAA | – | – | 89 nM | 92.5 nM |
| UGUACAUUAUUAAGUAAUUAGGCGAAGGAUAUAUAACAUGAGGAUCACCCAUGUACUAAGUUGAAGUAGAAGGUUGAGCAUUUC | – | – | 19 nM | 15.7 nM |
| UGGUAGUAGGGAGGAUAUGGGAAGAUACAUGAGGAUCACCCAUGUUUAAGAAUGCCGAGAGGCAACUAGAAGGCCCUAGUACCU | – | – | 324 nM | 23.7 nM |
| AUAAAACAUGAGGAUCACCCAUGUAGAAAUAUGGGAGGAUAUACAAAGACGAAAGUCAAAGUAGAAGGCCUAAAAG | – | – | 127 nM | 33.5 nM |
| AAAGACAUGGUGCAGGAUAUAUUAAUAGUCACAUGAGGAUCACCCAUGUUCAGAUAUCUGAACGAGUAGAAGGGCGAUGAAAAAA | – | – | 602 nM | 589 nM |
| CAAGGUACCCAAGGAUAUCCUCACAUGAGGAUCACCCAUGUGUCAGCAAAAGGAGAAGGUGGGUGAAGCUGUCUGCACGCCAAG | – | – | 53.3 nM | 4.53 nM |
| CGCACUGAUAGAGGAUAUGUUUAACAUGAGGAUCACCCAUGUGUACAAGGAUCAAUAUAUAAGUAACAGAAGGCUAUUAGUGCG | 13.9 nM | 13.4 nM | – | – |
